Test results reported in ChEMBL document CHEMBL1275392, “Assessment of chemoselective neoglycosylation methods using chlorambucil as a model” (2010).

How the values were obtained:
A549 = experiment: Growth inhibition of human A549 cells expressing p53 after 7 days by celltiter-glo assay; assay type: functional; settings: A549, 168 h
[1] = Growth inhibition of human p53 deficient H1299 cells after 7 days by celltiter-glo assay; assay type: functional; settings: NCI-H1299, 168 h
How it was run: (§1)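 Cells seeded at 500 per well in 384-well plates. Compounds came from 30 mM DMSO stocks, serially diluted and tested in quadruplicate. Incubation was 7 d at 37 °C under 5% CO2. Calcein AM (10 μM) and EthD-1 were added, followed by a fluorescence read. CellTiter-Glo lysis was then done for 10 min at room temperature, with a luminescence read. GI50 came from curve fitting.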

HT-29 = experiment: Growth inhibition of human HT-29 cells after 7 days by celltiter-glo assay; assay type: functional; settings: HT-29, 168 h
DU-145 = experiment: Growth inhibition of human DU145 cells after 7 days by celltiter-glo assay; assay type: functional; settings: DU-145, 168 h
NCI-H460 = experiment: Growth inhibition of human NCI-H460 cells after 7 days by celltiter-glo assay; assay type: functional; settings: NCI-H460, 168 h
[2] = Growth inhibition of human p53 deficient Hep3B cells after 7 days by celltiter-glo assay; assay type: functional, Hep 3B2; settings: 168 h; how it was run: as §1
MCF7 = experiment: Growth inhibition of human MCF7 cells after 7 days by celltiter-glo assay; assay type: functional; settings: MCF7, 168 h
SK-OV-3 = experiment: Growth inhibition of human SKOV3 cells after 7 days by celltiter-glo assay; assay type: functional; settings: SK-OV-3, 168 h
HCT-15 = experiment: Growth inhibition of human HCT15 cells after 7 days by celltiter-glo assay; assay type: functional; settings: HCT-15, 168 h
SF-268 = experiment: Growth inhibition of human SF268 cells after 7 days by celltiter-glo assay; assay type: functional; settings: SF-268, 168 h

Structure (SMILES) | GI50 (A549) | GI50 [1] | GI50 (HT-29) | GI50 (DU-145) | GI50 (NCI-H460) | GI50 [2] | GI50 (MCF7) | GI50 (SK-OV-3) | GI50 (HCT-15) | GI50 (SF-268)
CON(CCCc1ccc(N(CCCl)CCCl)cc1)C1OC[C@@H](O)[C@H](O)[C@@H]1O (stereo not given in full) | 2.3 µM | 760 nM | 2 µM | 3.6 µM | 5.2 µM | 2.5 µM | 1 µM | 1800 nM | 790 nM | 1600 nM
CON(CCCc1ccc(N(CCCl)CCCl)cc1)C1OC[C@H](O)[C@@H](O)[C@H]1O (stereo not given in full) | 2.2 µM | 880 nM | 2.4 µM | 3.9 µM | 5.8 µM | 3 µM | 0.94 µM | 1800 nM | 950 nM | 1200 nM
O=C1O[C@@H]2[C@@H](O)[C@H](N(O)CCCc3ccc(N(CCCl)CCCl)cc3)O[C@@H]2[C@@H]1O | 10.4 µM | 3800 nM | 9.9 µM | 14.8 µM | 13.1 µM | 7.2 µM | 4.1 µM | 10100 nM | 8500 nM | 3100 nM
CON(CCCc1ccc(N(CCCl)CCCl)cc1)[C@@H]1O[C@H](CO)[C@@H](O)[C@H](O)[C@H]1F | 2.6 µM | 1200 nM | 2.4 µM | 4.2 µM | 6.4 µM | 3.2 µM | 7.3 µM | 2000 nM | 1080 nM | 2200 nM
[O-]/[N+](=C\[C@@H](O)[C@H](O)CO)CCCc1ccc(N(CCCl)CCCl)cc1 | 3 µM | 1070 nM | 3.2 µM | 3.6 µM | 3.8 µM | 1.7 µM | 2 µM | 2600 nM | 2500 nM | 1200 nM
CON(CCCc1ccc(N(CCCl)CCCl)cc1)[C@@H]1O[C@H](CO)[C@@H](O)[C@H](O)[C@H]1O | 4.5 µM | 1400 nM | 2.9 µM | 5.5 µM | 12.3 µM | 3.4 µM | 1.5 µM | 3000 nM | 2800 nM | 1800 nM
CON(CCCc1ccc(N(CCCl)CCCl)cc1)C1OC[C@H](O)[C@H]1O (stereo not given in full) | 2 µM | 720 nM | 1.2 µM | 2.1 µM | 1.9 µM | 1.4 µM | 0.87 µM | 2100 nM | 820 nM | 1300 nM
CON(CCCc1ccc(N(CCCl)CCCl)cc1)[C@@H]1O[C@H](COCc2ccccc2)[C@@H](OCc2ccccc2)[C@H]1OCc1ccccc1 | > 100 µM | 82000 nM | > 100 µM | > 100 µM | > 100 µM | > 100 µM | > 100 µM | > 100000 nM | > 100000 nM | > 100000 nM
CON(CCCc1ccc(N(CCCl)CCCl)cc1)C1O[C@H](CO)[C@@H](O[C@@H]2O[C@H](CO)[C@H](O)[C@H](O)[C@H]2O)[C@H](O)[C@@H]1O (stereo not given in full) | 56 µM | 24000 nM | 34 µM | 43 µM | 57.7 µM | 38 µM | 26 µM | 35000 nM | 31000 nM | 19100 nM
O=C(CCCc1ccc(N(CCCl)CCCl)cc1)N/N=C/[C@@H](O)[C@H](O)CO | 7.5 µM | 2600 nM | 4.8 µM | 9.5 µM | 10.8 µM | 4.1 µM | 4.2 µM | 6200 nM | 7300 nM | 2600 nM
CON(CCCc1ccc(N(CCCl)CCCl)cc1)C1C[C@@H](O)[C@@H](O)[C@@H](CO)O1 (stereo not given in full) | 3.2 µM | 1500 nM | 3.5 µM | 5 µM | 6.6 µM | 3.3 µM | 1.04 µM | 2400 nM | 1600 nM | 2200 nM
CON(CCCc1ccc(N(CCCl)CCCl)cc1)[C@@H]1O[C@H](CO)[C@H](O)[C@H](O)[C@@H]1O | 2.7 µM | 2400 nM | 1.9 µM | 3.4 µM | 4.3 µM | 2.6 µM | 1.8 µM | 2000 nM | 2000 nM | 1700 nM
CON(CCCc1ccc(N(CCCl)CCCl)cc1)[C@@H]1O[C@H](CO)[C@@H](O)[C@H](O[C@H](C)C(=O)O)[C@H]1NC(C)=O | 8.6 µM | 2400 nM | 6.3 µM | 8.9 µM | 13.1 µM | 8 µM | 4.5 µM | 7000 nM | 3100 nM | 4100 nM
C[C@H]1O[C@@H](NNC(=O)CCCc2ccc(N(CCCl)CCCl)cc2)[C@H](O)[C@@H](O)[C@H]1O | 28 µM | 8700 nM | 16.7 µM | 24 µM | 51 µM | 11 µM | 6.3 µM | 22000 nM | > 100000 nM | 5800 nM
CON(CCCc1ccc(N(CCCl)CCCl)cc1)C1O[C@@H](C)[C@H](O)[C@@H](O)[C@H]1O (stereo not given in full) | 2.5 µM | 3700 nM | 2.4 µM | 4.2 µM | 5.3 µM | 2.6 µM | 2.2 µM | 2000 nM | 2000 nM | 1900 nM
CON(CCCc1ccc(N(CCCl)CCCl)cc1)C1O[C@H](C(=O)O)[C@H](O)[C@H](O)[C@H]1O (stereo not given in full) | 17.1 µM | 4900 nM | 14.9 µM | 16.3 µM | 34 µM | 14.7 µM | 4.5 µM | 12800 nM | 8100 nM | 8900 nM
CON(CCCc1ccc(N(CCCl)CCCl)cc1)C1O[C@@H](CO)[C@H](O)[C@@H](O)[C@@H]1O (stereo not given in full) | 3.3 µM | 550 nM | 2.9 µM | 4.8 µM | 8 µM | 3.9 µM | 3.2 µM | 2500 nM | 880 nM | 2000 nM
CON(CCCc1ccc(N(CCCl)CCCl)cc1)C1O[C@@H](CO)[C@H](O)[C@H](O)[C@@H]1O (stereo not given in full) | 3.5 µM | 1300 nM | 2.2 µM | 6 µM | 10.4 µM | 2.5 µM | 9 µM | 3100 nM | 1700 nM | 3200 nM
CON(CCCc1ccc(N(CCCl)CCCl)cc1)C1O[C@@H](C)[C@@H](OCc2ccccc2)[C@@H](OCc2ccccc2)[C@@H]1OCc1ccccc1 (stereo not given in full) | 6.4 µM | 3300 nM | 7.5 µM | 10 µM | 15.8 µM | 9.5 µM | 4 µM | 7200 nM | 4600 nM | 5700 nM
CON(CCCc1ccc(N(CCCl)CCCl)cc1)C1O[C@@H](C)[C@@H](O)[C@@H](O)[C@@H]1O (stereo not given in full) | 2.2 µM | 1200 nM | 2.3 µM | 3.8 µM | 5.4 µM | 3 µM | 0.78 µM | 1800 nM | 1400 nM | 2000 nM
CO[C@@H]1[C@@H](OC(N)=O)[C@@H](O)C(N(CCCc2ccc(N(CCCl)CCCl)cc2)OC)OC1(C)C (stereo not given in full) | 5.8 µM | 1300 nM | 6 µM | 6.7 µM | 9.7 µM | 6 µM | 4.8 µM | 5400 nM | 1700 nM | 5100 nM
